Measurements: ChEMBL document CHEMBL4699532, “Decoding the Papain Inhibitor from Streptomyces mobaraensis as Being Hydroxylated Chymostatin Derivatives: Purification, Structure Analysis, and Putative Biosynthetic Pathway” (J Nat Prod, 2020)

Key:
[1] = Inhibition of chymotrypsin (unknown origin) using sucAAPFamc substrate preincubated for 10 mins followed by addition of substrate and measured every 30 sec for 60 mins by fluorescence based assay; design: species or system Homo sapiens
Procedure, shortened: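 Chymotrypsin, 1.5 nM final (added as 15 nM stock), preincubated with inhibitor for 10 min at 30 °C in 100 mM Tris pH 7.8, 10 mM CaCl2. Started with sucAAPFamc (added as 15 μM stock). AMC release read every 30 s for 60 min (ex 350, em 450 nm), in triplicate. IC50 from fitted data.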

[2] = target: T1, Papain (Carica papaya, UniProt P00784); assay: Inhibition of papaya papain using cbzFRamc substrate preincubated for 10 mins followed by addition of substrate and measured every 30 sec for 60 mins by fluorescence based assay
T1 sequence (P00784 whole entry): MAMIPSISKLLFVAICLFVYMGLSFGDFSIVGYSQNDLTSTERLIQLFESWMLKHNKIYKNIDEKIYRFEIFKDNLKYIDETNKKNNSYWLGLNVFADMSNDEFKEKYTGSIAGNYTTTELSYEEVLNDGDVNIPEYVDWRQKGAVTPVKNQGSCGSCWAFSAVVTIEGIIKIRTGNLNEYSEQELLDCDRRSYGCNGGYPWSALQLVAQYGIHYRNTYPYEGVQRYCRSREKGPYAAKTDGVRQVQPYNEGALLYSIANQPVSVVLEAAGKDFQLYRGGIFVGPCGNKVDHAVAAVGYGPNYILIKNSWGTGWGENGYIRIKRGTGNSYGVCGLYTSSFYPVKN
Procedure, shortened: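 Papain, 1.5 nM final (added as 15 nM stock), preincubated with inhibitor for 10 min at 30 °C in 50 mM phosphate pH 6.8, 10 mM EDTA, 2 mM DTT. Started with 50 μM cbzFRamc. AMC release read every 30 s for 60 min (ex 350, em 450 nm), in triplicate. IC50 from fitted data.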

[3] = target: T2, Papain (Carica papaya) (UniProt P00784); assay: Binding affinity to papaya papain assessed as change in melting temperature at 200 uM incubated for 15 mins by scanning fluorimetry
T2 sequence (whole entry): T1 sequence (P00784 whole entry)
Procedure, shortened: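 Melting followed by tryptophan fluorescence at 330 and 350 nm during 1 °C/min heating (differential scanning fluorimetry), run in duplicate. Shift taken as difference from the enzyme's melting point.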

[4] = species: Homo sapiens; assay: Binding affinity to chymotrypsin (unknown origin) assessed as change in melting temperature at 200 uM incubated for 15 mins by scanning fluorimetry
Procedure, shortened: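 20 μM chymotrypsin held on ice for 15 min with 200 μM inhibitor in 100 mM Tris pH 7.8, 10 mM CaCl2. Melting followed by tryptophan fluorescence at 330 and 350 nm during 1 °C/min heating (differential scanning fluorimetry), run in duplicate. Shift taken as difference from the enzyme's melting point.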

Row | Structure (SMILES) | IC50 [1] [nM] | IC50 [2] [nM] | ΔTm [3] [°C] | ΔTm [4] [°C]
1 | CC(=O)N[C@@H](CC(C)C)C(=O)N[C@@H](CC(C)C)C(=O)N[C@H](C=O)CCCNC(=N)N [LEUPEPTIN] | > 30000 | 2.2 | 1 | 0.2
2 | CC(C)[C@H](NC(=O)[C@@H](NC(=O)N[C@@H](Cc1ccc(O)cc1)C(=O)O)[C@H]1CCNC(=N)N1)C(=O)N[C@H](C=O)Cc1ccc(O)cc1 | 4.8 | 6.3 | 0.9 | 15.1
3 | CC(C)[C@H](NC(=O)[C@@H](NC(=O)N[C@@H](Cc1ccc(O)cc1)C(=O)O)[C@H]1CCNC(=N)N1)C(=O)N[C@H](C=O)Cc1ccccc1 | 7 | 17.8 | 0.9 | 13.5
4 | CC(C)[C@H](NC(=O)[C@H](CCCNC(=N)N)NC(=O)N[C@@H](Cc1ccccc1)C(=O)O)C(=O)N[C@H](C=O)CCCNC(=N)N [ANTIPAIN] | > 30000 | 3.4 | 0.9 | 1.7
